In ChEMBL document CHEMBL4371052, “Diarylcarbonates are a new class of deubiquitinating enzyme inhibitor” (Bioorg Med Chem Lett, 2019):
Active and inactive are the calls of the source. No cut-off for these calls is given here.

How the values were obtained:
[1] = Inhibition of deubiquitinase in HEK293T cells expressing N-terminal HA-tagged ubiquitin assessed as stabilization of HMW-Ub proteins after 2 hrs by Western blot analysis; type: cell-based, Homo sapiens
[2] = target: Ubiquitin carboxyl-terminal hydrolase 9X (Homo sapiens) (UniProt Q93008); assay: Inhibition of USP9x in human K562 cells assessed as decrease in Bcr-Abl expression at 50 uM measured after 2 hrs by Western blot analysis; type: cell-based
Chain of Ubiquitin carboxyl-terminal hydrolase 9X (Homo sapiens) (Q93008 whole entry, the tested form may be a part): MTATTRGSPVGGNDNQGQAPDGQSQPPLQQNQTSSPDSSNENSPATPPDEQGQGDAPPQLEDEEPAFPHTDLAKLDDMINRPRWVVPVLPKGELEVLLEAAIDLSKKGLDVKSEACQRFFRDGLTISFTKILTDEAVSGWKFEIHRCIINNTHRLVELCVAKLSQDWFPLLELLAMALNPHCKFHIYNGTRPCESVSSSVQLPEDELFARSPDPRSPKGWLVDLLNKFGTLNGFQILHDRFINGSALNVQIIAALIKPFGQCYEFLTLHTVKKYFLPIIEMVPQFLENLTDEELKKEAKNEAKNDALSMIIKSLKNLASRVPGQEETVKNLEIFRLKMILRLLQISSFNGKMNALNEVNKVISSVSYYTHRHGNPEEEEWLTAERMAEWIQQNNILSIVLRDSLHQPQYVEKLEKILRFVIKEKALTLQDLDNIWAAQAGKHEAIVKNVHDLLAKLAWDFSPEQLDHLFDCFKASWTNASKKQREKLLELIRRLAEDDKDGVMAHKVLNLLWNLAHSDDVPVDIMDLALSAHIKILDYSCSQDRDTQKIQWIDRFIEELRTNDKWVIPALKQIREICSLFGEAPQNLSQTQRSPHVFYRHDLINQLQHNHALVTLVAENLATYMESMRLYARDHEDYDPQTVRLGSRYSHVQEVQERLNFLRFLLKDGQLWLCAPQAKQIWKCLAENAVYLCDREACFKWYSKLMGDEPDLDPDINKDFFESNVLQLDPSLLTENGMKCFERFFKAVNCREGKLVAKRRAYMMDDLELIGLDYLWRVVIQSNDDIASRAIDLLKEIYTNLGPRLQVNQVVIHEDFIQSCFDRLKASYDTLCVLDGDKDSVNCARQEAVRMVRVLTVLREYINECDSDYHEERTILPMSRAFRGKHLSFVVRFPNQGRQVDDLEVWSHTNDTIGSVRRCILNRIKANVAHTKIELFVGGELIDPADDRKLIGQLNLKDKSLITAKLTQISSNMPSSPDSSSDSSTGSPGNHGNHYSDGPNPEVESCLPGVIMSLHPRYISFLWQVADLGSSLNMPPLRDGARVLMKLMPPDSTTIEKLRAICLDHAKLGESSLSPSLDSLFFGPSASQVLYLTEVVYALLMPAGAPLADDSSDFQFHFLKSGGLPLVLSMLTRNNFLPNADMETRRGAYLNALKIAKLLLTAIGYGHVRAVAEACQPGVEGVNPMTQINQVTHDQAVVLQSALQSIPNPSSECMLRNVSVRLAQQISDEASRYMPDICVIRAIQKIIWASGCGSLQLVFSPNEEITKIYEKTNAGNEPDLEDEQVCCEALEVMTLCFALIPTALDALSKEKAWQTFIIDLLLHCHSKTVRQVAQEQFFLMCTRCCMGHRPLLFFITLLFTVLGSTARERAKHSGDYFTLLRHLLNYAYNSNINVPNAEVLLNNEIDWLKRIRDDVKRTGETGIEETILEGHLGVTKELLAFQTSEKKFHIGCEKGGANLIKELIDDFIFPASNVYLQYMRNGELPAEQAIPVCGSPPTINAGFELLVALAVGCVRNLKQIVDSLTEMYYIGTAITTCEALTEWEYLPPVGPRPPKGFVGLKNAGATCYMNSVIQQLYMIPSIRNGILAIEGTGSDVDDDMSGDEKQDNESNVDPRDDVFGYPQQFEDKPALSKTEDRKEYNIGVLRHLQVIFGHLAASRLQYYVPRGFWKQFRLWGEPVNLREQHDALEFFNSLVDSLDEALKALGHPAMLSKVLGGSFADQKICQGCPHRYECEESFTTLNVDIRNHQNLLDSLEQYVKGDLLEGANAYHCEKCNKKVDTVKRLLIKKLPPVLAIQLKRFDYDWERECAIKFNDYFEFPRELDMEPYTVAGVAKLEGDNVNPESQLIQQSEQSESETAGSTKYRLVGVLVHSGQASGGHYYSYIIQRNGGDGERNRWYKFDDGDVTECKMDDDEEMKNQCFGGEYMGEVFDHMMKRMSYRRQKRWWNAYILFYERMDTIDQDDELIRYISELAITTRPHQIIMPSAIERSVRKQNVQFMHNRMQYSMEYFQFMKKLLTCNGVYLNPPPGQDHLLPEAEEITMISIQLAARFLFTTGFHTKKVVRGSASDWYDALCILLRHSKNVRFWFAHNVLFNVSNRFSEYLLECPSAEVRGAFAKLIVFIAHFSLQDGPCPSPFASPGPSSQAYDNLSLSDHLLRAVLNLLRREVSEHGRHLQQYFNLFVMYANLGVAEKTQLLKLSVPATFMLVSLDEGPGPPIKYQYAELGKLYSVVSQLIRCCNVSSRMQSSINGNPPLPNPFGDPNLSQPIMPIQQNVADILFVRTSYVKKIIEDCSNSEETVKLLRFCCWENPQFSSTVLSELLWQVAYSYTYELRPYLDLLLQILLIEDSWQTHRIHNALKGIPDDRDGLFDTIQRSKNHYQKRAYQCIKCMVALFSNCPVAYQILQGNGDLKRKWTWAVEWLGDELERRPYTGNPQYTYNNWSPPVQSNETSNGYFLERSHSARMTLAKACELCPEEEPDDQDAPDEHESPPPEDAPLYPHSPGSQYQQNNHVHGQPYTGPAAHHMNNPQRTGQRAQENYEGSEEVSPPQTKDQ
Summary of the method: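 K562 cells treated with 50 μM compound for 2 h. Lysates were sonicated in SDS, and Bcr-Abl was immunoblotted with anti-Abl antibody.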

[3] = test system: Ficin (Ficus carica); assay: Inhibition of fig ficin at 100 uM using Z-Arg-AMC as substrate preincubated for 30 mins followed by substrate addition by fluorescence assay
[4] = target: Ubiquitin carboxyl-terminal hydrolase 9X (Homo sapiens) (UniProt Q93008); assay: Inhibition of recombinant His6-tagged USP9x catalytic domain (unknown origin) assessed as association constant using Ub-AMC as substrate by fluorescence assay
[5] = target: 26S proteasome (Homo sapiens) (UniProt Q99460+P49721+P20618+P28074+P28062+P28065+P28072+O00487+P25786+P25787+P25788+P25789+P28066+P60900+O14818+Q8TAA3+P40306+A5LHX3+P49720+P28070+Q99436+Q16186+P35998+P62191+P43686+P62333+P17980+P62195+Q13200+O43242+O00232+O00231+Q15008+P51665+Q9UNM6+P55036+P48556+P60896); assay: Inhibition of 26S proteasome in HEK293T cells expressing GFP-fused Ub G76V mutant assessed as increase in GFP fluorescence; type: cell-based
Summary of the method: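 HEK 293T cells expressing G76V Ub-GFP, a fusion uncleavable by DUBs that reports ubiquitin-proteasome flux, treated with compound. GFP fluorescence was the read-out, with bortezomib as proteasome-inhibitor reference.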

[6] = Inhibition of deubiquitinase in HEK293T cells assessed as stabilization of K48-linked HMW-Ub protein by Western blot analysis; type: cell-based, Homo sapiens
[7] = test system: K562; assay: Inhibition of deubiquitinase in human K562 cells assessed as accumulation of K48-linked HMW-Ub protein at 50 uM measured after 2 hrs by Western blot analysis; type: cell-based
Summary of the method: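 K562 cells exposed to compound at 50 μM for 2 h; K48-linked ubiquitin accumulation read by immunoblotting.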

[8] = target: T1, Papain (Carica papaya) (UniProt P00784); assay: Inhibition of papaya papain at 100 uM using Z-Arg-AMC as substrate preincubated for 30 mins followed by substrate addition by fluorescence assay
T1 sequence (whole entry): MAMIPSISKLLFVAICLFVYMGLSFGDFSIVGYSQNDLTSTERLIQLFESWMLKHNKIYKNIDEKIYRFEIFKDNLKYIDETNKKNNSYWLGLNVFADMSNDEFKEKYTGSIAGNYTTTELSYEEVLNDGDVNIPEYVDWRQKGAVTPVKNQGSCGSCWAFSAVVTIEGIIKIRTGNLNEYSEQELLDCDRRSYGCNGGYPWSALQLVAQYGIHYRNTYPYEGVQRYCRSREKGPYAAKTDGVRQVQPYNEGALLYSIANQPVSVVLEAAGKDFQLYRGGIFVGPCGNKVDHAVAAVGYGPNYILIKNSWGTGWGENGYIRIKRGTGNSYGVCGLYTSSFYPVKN
Summary of the method: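 Enzyme (papain or ficin) preincubated 30 min with inhibitor at 100 μM, then Z-Arg-AMC substrate added at 300 μM; AMC release followed.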

[9] = target: Ubiquitin carboxyl-terminal hydrolase 7 (Homo sapiens) (UniProt Q93009); assay: Inhibition of recombinant His6-tagged USP7 catalytic domain (unknown origin) assessed as association constant using Ub-AMC as substrate by fluorescence assay
Chain of Ubiquitin carboxyl-terminal hydrolase 7 (Homo sapiens) (Q93009 whole entry, looked up, the tested form may be a part): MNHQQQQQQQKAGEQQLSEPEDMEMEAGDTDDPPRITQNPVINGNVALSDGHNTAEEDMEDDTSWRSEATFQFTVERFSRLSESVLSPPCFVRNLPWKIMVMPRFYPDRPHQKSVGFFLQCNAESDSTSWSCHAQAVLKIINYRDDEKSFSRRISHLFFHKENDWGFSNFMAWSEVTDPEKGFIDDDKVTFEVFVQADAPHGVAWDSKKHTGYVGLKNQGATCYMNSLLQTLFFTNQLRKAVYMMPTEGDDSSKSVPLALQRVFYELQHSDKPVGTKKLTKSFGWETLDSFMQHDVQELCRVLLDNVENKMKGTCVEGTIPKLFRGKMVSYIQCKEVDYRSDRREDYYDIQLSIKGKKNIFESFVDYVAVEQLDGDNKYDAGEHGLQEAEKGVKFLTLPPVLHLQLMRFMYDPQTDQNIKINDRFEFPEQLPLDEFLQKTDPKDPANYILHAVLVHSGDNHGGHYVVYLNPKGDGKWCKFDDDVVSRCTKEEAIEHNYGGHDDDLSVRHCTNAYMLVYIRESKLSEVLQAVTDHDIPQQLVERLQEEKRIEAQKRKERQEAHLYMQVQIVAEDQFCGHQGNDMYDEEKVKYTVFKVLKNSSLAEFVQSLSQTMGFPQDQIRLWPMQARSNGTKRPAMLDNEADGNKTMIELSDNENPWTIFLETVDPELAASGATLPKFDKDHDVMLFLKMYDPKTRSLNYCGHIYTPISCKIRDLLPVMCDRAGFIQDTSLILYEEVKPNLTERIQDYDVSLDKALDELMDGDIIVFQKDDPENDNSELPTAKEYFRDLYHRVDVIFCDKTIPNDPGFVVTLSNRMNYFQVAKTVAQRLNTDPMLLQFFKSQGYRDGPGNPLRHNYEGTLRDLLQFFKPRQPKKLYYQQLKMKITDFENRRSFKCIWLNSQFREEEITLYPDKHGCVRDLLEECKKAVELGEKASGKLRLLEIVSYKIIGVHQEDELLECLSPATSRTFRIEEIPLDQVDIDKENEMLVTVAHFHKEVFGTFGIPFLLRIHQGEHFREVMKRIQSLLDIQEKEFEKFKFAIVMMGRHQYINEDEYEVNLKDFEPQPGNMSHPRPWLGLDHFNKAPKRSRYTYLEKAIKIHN

[10] = test system: MCF7; assay: Cytotoxicity against human MCF7 cells assessed as decrease in cell viability treated every 24 hrs measured after 72 hrs by alamar blue assay; type: functional, cell-based
Summary of the method: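 MCF7 or B16/F10 cells dosed with compound every 24 h. Viable cells were quantified with Alamar Blue after 72 h.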

[11] = species: Homo sapiens; assay: Inhibition of deubiquitinase in HEK293T cells expressing N-terminal HA-tagged ubiquitin assessed as stabilization of HMW-Ub proteins by measuring half life at 250 uM after 2 hrs by Western blot analysis; type: cell-based
[12] = Inhibition of deubiquitinase in COS1 cells expressing N-terminal HA-tagged ubiquitin assessed as stabilization of HMW-Ub proteins by Western blot analysis; type: cell-based, Chlorocebus aethiops
Summary of the method: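 HMW-Ub decomposition followed in lysates of Cos-1 cells expressing HA-Ub; EC50 from inhibition of HMW-Ub loss; mean ± s.e.m. of at least 3 independent experiments.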

[13] = target: Sentrin-specific protease 6 (Homo sapiens) (UniProt Q9GZR1); assay: Inhibition of recombinant His6-tagged SENP6 catalytic domain (628 to 1112 residues) (unknown origin) at 1 to 25 uM using SUMO2-modified RanGap1 as substrate preincubated for 30 mins followed by substrate addition and measured after 10 mins by Western blot analysis
Chain of Sentrin-specific protease 6 (Homo sapiens) (Q9GZR1 whole entry, the tested form may be a part): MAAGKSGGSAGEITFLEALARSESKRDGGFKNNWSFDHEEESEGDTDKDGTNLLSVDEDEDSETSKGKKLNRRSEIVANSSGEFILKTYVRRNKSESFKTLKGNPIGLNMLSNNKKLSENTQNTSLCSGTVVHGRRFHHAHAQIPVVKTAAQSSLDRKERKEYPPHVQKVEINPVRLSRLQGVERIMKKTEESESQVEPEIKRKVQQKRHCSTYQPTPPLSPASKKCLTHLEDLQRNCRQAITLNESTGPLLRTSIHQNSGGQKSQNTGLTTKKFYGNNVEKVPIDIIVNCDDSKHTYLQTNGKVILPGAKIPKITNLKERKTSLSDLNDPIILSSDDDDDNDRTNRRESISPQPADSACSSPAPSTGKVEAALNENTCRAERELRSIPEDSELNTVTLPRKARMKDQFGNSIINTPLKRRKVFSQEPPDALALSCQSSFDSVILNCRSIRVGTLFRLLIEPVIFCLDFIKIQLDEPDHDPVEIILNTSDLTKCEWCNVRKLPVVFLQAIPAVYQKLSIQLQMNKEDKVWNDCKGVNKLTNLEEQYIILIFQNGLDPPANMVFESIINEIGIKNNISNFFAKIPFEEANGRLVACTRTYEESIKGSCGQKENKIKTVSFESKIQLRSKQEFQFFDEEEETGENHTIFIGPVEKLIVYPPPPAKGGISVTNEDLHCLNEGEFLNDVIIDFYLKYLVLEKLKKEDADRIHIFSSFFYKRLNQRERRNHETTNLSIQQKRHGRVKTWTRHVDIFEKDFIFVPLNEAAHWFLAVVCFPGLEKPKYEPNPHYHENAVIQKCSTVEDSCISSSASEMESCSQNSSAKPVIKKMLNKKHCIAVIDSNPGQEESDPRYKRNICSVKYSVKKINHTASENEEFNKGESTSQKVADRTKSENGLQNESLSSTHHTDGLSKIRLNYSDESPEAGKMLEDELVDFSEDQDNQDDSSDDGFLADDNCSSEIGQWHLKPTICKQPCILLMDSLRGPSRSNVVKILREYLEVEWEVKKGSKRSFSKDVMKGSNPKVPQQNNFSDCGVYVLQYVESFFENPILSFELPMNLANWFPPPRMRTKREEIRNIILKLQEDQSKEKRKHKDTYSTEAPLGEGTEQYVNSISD
Summary of the method: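 His6-SENP6 catalytic domain (aa 628-1112, 200 nM) treated with inhibitor 30 min at room temperature; SUMOylated His6-RanGap1 (aa 418-588, 3 μM) then added for 10 min at 37 °C; quenched in Laemmli buffer, SDS-PAGE, anti-His6 immunoblot.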

[14] = species: Homo sapiens; assay: Inhibition of deubiquitinase in HEK293T cells expressing N-terminal HA-tagged ubiquitin assessed as stabilization of HMW-Ub proteins at 25 uM after 2 hrs by Western blot analysis; type: cell-based
[15] = species: Homo sapiens; assay: Inhibition of deubiquitinase in HEK293T cells expressing N-terminal HA-tagged ubiquitin assessed as stabilization of HMW-Ub proteins at 30 uM after 2 hrs by Western blot analysis; type: cell-based
Summary of the method: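 Lysate of HEK 293T cells expressing HA-ubiquitin, incubated with inhibitor or DMSO vehicle at 37 °C for up to 2 h. Reactions quenched with reducing Laemmli buffer. Remaining high-molecular-weight ubiquitinated proteins assessed by SDS-PAGE and anti-HA immunoblot, relative to DMSO control at time 0. Duplicate runs.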

[16] = species: Homo sapiens; assay: Inhibition of deubiquitinase in HEK293T cells expressing N-terminal HA-tagged ubiquitin assessed as stabilization of HMW-Ub proteins at 100 uM after 2 hrs by Western blot analysis; type: cell-based
[17] = species: Homo sapiens; assay: Inhibition of deubiquitinase in HEK293T cells expressing N-terminal HA-tagged ubiquitin assessed as stabilization of HMW-Ub proteins by measuring half life at 500 uM after 2 hrs by Western blot analysis; type: cell-based
[18] = target: Ubiquitin carboxyl-terminal hydrolase 9X (Homo sapiens) (UniProt Q93008); assay: Inhibition of recombinant human N-terminal His6-tagged USP9x assessed as association constant using Cy5-UbVME as substrate preincubated for 15 mins followed by substrate addition and measured after 7 mins by fluorescence assay
[19] = species: Homo sapiens; assay: Inhibition of deubiquitinase in HEK293T cells expressing N-terminal HA-tagged ubiquitin assessed as stabilization of HMW-Ub proteins at 1 uM after 2 hrs by Western blot analysis; type: cell-based

COc1ccc(OC(=O)Oc2ccc(CN)cc2)cc1
EC50 [1]: 260 µM

NCc1ccc(OC(=O)Oc2cccc3ccccc23)cc1
inhibition [2]: Active
inhibition [3]: inactive
K [4]: 17 M⁻¹ s⁻¹
inhibition [5]: inactive
EC50 [6]: < 50 µM
inhibition [7]: Active
inhibition [8]: inactive
EC50 [1]: 40 µM
K [9]: inactive

NCc1ccc(NC(=O)Oc2ccccc2)cc1
EC50 [1]: > 150 µM

CC(C)(C)OC(=O)NCc1ccc(OC(=O)Oc2ccc3ccccc3c2)cc1
EC50 [1]: > 150 µM

Oc1ccc2ccccc2c1
Activity [10]: inactive

C=CC(=O)N1C/C(=C\c2ccc([N+](=O)[O-])cc2)C(=O)/C(=C/c2ccc([N+](=O)[O-])cc2)C1
K [4]: 140 M⁻¹ s⁻¹

NCc1ccc(OC(=O)Cc2ccccc2)cc1
EC50 [1]: > 150 µM

Cc1ccc(OC(=O)Oc2ccc(CN)cc2)cc1
EC50 [1]: 250 µM

N#CSc1cc(SC#N)c(N)nc1N
K [4]: 90 M⁻¹ s⁻¹

CC(C)(C)OC(=O)NCc1ccc(OC(=O)Oc2ccccc2)cc1
EC50 [1]: > 150 µM

NCc1ccc(OC(=O)Nc2ccccc2)cc1
EC50 [1]: > 150 µM

O=C(Oc1ccccc1)Oc1ccc(CNCc2ccc(Cl)cc2)cc1
EC50 [1]: 300 µM

O=C(Oc1ccccc1)Oc1ccccc1
EC50 [1]: > 150 µM

CC(C)(C)OC(=O)NCc1ccc(OC(=O)Oc2ccc(Cl)cc2)cc1
EC50 [1]: > 150 µM

NCc1ccc(OC(=O)Oc2ccc(Cl)cc2)cc1
inhibition [2]: Active
inhibition [3]: inactive
T1/2 [11]: > 6 h
EC50 [12]: 50 µM
K [4]: 18 M⁻¹ s⁻¹
inhibition [13]: inactive
inhibition [5]: inactive
EC50 [6]: < 50 µM
inhibition [7]: Active
inhibition [8]: inactive
EC50 [1]: 30 µM
K [9]: 13 M⁻¹ s⁻¹

CC(C)(C)CNCc1ccc(OC(=O)Oc2ccc3ccccc3c2)cc1
K [4]: inactive
EC50 [1]: 30 µM
K [9]: 21 M⁻¹ s⁻¹

NCc1ccc(CC(=O)Oc2ccccc2)cc1
EC50 [1]: > 150 µM

NCc1ccc(OC(=O)Oc2ccc(F)cc2)cc1
EC50 [1]: 300 µM

NCc1ccc(OC(=O)Oc2ccc(Br)cc2)cc1
inhibition [2]: Active
inhibition [3]: inactive
EC50 [12]: 40 µM
K [4]: 6 M⁻¹ s⁻¹
inhibition [13]: inactive
inhibition [5]: inactive
EC50 [6]: < 50 µM
inhibition [7]: Active
inhibition [8]: inactive
EC50 [1]: 30 µM
K [9]: 8 M⁻¹ s⁻¹

Cc1ccc(/C=C2\CNC/C(=C\c3ccc(C)cc3)C2=O)cc1
inhibition [14]: Active

CCC[C@H](NC(=O)/C(C#N)=C/c1cccc(Br)n1)c1ccccc1
K [4]: 50 M⁻¹ s⁻¹
K [9]: 66 M⁻¹ s⁻¹

Cc1ccc(OC(=O)Oc2cccc(C)c2)cc1
EC50 [1]: > 150 µM

NCc1ccc(OC(=O)Oc2ccccc2Cl)cc1
EC50 [1]: 60 µM

CC(C)CNCc1ccc(OC(=O)Oc2ccc3ccccc3c2)cc1
EC50 [1]: 70 µM

Cc1cc(C(=O)CN2CCCC2)c(C)n1-c1ccc(F)cc1
inhibition [15]: Active

O=C1/C(=C/c2ccc([N+](=O)[O-])cc2)CS(=O)(=O)C/C1=C\c1ccc([N+](=O)[O-])cc1
inhibition [16]: Active

NCc1ccc(O)cc1
Activity [10]: inactive

NCc1ccc(OC(=O)Oc2ccccc2)cc1
EC50 [12]: 250 µM
T1/2 [17]: > 0.5 h
EC50 [1]: 210 µM

COc1ccc(OC(=O)Oc2cccc(OC)c2)cc1
EC50 [1]: > 150 µM

S=C=NCCc1ccccc1
K [18]: 150 M⁻¹ s⁻¹

CC(C)C[C@H](NC(=O)[C@H](Cc1ccccc1)NC(=O)c1cnccn1)B(O)O
inhibition [19]: inactive

CC(C)COC(=O)Oc1ccc(CN)cc1
EC50 [1]: > 500 µM
